Assay results from ChEMBL document CHEMBL4145623, “Abietane Diterpenoids from the Roots of Clerodendrum trichotomum and Their Nitric Oxide Inhibitory Activities” (J Nat Prod, 2018).
Structures can show the parent of a compound that is named as a salt.

System: RAW264.7
Assay: Antiinflammatory activity against mouse RAW264.7 cells assessed as inhibition of LPS-induced NO production pretreated for 30 mins followed by LPS stimulation measured after 24 hrs by Griess reagent based assay
Assay type: functional, cell-based
Conditions: not given
Outline: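 Supernatant mixed 1:1 with Griess reagent for 10 min, absorbance read at 540 nm. DMSO final ≤0.1%. Aminoguanidine hydrochloride served as positive control. Run in triplicate; IC50 given as mean ± SD (n = 3).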

SMILES	IC50 [µM]
Cc1cc2c(O)c3c(c(O)c2o1)[C@@]1(C)CCC(=O)C(C)(C)C1=C(O)C3=O	> 50
CC1=C(C)C2=CC(=O)[C@@]34O[C@@]3(C(=O)c3oc(C)cc3C4=O)[C@@]2(C)CC1	10.6
C[C@@H](CO)c1cc2c(c(O)c1O)[C@@]1(C)CCCC(C)(C)[C@@H]1CC2=O	> 50
CC1=C(C)C2=CC(=O)c3c(O)c4c(c(O)c3[C@@]2(C)CC1=O)O[C@@H](C)[C@@H]4O	38.6
COC1=C2C(C)(C)C(=O)CC[C@]2(C)c2c(c(O)c3cc(C)oc3c2O)C1=O	31.1
CC1=C(C)[C@@H](O)C[C@@]2(C)C1=CC(=O)c1c2c(O)c2oc(C)cc2c1O	> 50
CC(O)Cc1cc2c(c(O)c1O)[C@@]1(C)CCCC(C)(C)[C@@H]1CC2=O (some centres undefined)	> 50
CC(CO)c1cc2c(c(O)c1O[C@@H]1O[C@H](CO)[C@@H](O)[C@H](O)[C@H]1O)[C@@]1(C)CC[C@H](O)C(C)(C)[C@@H]1CC2 (some centres undefined)	> 50
COC1=C2C(C)(C)CCC[C@]2(C)c2c(O)c3c(c(O)c2C1=O)C[C@H](C)O3	> 50
C[C@H]1Cc2c(O)c3c(c(O)c2O1)[C@@]1(C)CC[C@]2(C)O[C@]2(C)C1=CC3=O	> 50
C[C@H]1Cc2c(O)c3c(c(O)c2O1)[C@@]1(C)CCC2=C(COC2=O)C1=CC3=O	28.9
COC1=C2C(C)(C)CCC[C@]2(C)c2c(O)c3c(c(O)c2C1=O)C[C@H](CO)O3	35.6
COC1=C2C(C)(C)C(=O)CC[C@]2(C)c2c(O)c3c(c(O)c2C1=O)C[C@H](C)O3	> 50
COC(=O)C1=C(C)C2=CC(=O)c3c(O)c4c(c(O)c3[C@@]2(C)CC1)O[C@@H](C)C4	> 50
C[C@H]1Cc2c(O)c3c(c(O)c2O1)[C@@]1(C)CCC(=O)C(C)(C)[C@@H]1CC3=O	> 50
CC1=C(C)C2=CC(=O)c3c(O)c4c(c(O)c3[C@@]2(C)CC1=O)O[C@@H](C)C4	31.4
CC(C)c1cc2c(c(O)c1O[C@@H]1O[C@H](CO)[C@@H](O)[C@H](O)[C@H]1O)[C@@]1(C)CCC[C@](C)(C(=O)O[C@@H]3O[C@H](CO)[C@@H](O)[C@H](O)[C@H]3O)[C@@H]1CC2	> 50

SMILES	IC50 [µM]
CC1=C(C)C2=CC(=O)c3c(O)c4c(c(O)c3[C@@]2(C)CC1)O[C@@H](C)[C@@H]4O	> 50
CC1=C(C)C2=CC(=O)C3=C(C(=O)[C@]4(Oc5c([C@H](C)CO)cc6c(c5O4)[C@]4(C)CCCC(C)(C)[C@H]4CC6=O)[C@@]4(O)C[C@H](C)O[C@]34O)[C@]2(C)CC1	5.6
CC1(C)CCC[C@]2(C)c3c(O)c4c(c(O)c3C(=O)C[C@@H]12)C[C@H](CO)O4	> 50
COC1=C2C(C)(C)CCC[C@]2(C)c2c(c(O)c3cc(CO)oc3c2O)C1=O	16.1
Cc1cc2c(O)c3c(c(O)c2o1)[C@@]1(C)CCC(=O)C(C)(C)[C@@H]1CC3=O	6
C[C@@]12C[C@@H]1CC[C@]1(C)c3c(O)c4c(c(O)c3C(=O)C[C@@H]21)C[C@H](CO)O4	> 50
CC1=C(C)[C@@H](O)C[C@@]2(C)C1=CC(=O)c1c(O)c3c(c(O)c12)O[C@@H](C)C3	6.5
C=C1C2=CC(=O)c3c(O)c4c(c(O)c3[C@@]2(C)CC[C@@]1(C)O)OC(C)C4 (some centres undefined)	> 50
CC(C)c1cc2c(c(O)c1O[C@@H]1O[C@H](CO)[C@@H](O)[C@H](O)[C@H]1O)[C@@]1(C)CC[C@H](O[C@@H]3O[C@H](CO)[C@@H](O)[C@H](O)[C@H]3O)C(C)(C)[C@@H]1CC2	> 50
C=C1C(C)=CC[C@]2(C)c3c(cc(CC(C)O)c(O[C@@H]4O[C@H](CO)[C@@H](O)[C@H](O)[C@H]4O)c3O)C(=O)C[C@@H]12 (some centres undefined)	> 50
CC1=C(CO)C2=CC(=O)c3c(c(O)c4oc(C)cc4c3O)[C@@]2(C)CC1=O	> 50
CC1=C(C)C2=CC(=O)c3c(c(O)c4oc(C)cc4c3O)[C@@]2(C)CC1=O	> 50
CC(C)c1cc2c(c(O)c1O)[C@@]1(C)CCCC(C)(C)[C@@H]1[C@@H](O)C2=O [6-ALPHA-HYDROXYDEMETHYL-CRYPTOJAPONOL]	9.4
CC(C)c1cc2c(c(O)c1O)[C@@]1(C)CCCC(C)(C)[C@@H]1CC2=O [DEMETHYLCRYPTOJAPONOL]	15.5
N=C(N)NN [PIMAGEDINE HYDROCHLORIDE]	26.2
C[C@H]1Cc2c(O)c3c(c(O)c2O1)[C@@]1(C)CCC(=O)C(C)(C)C1=C(O)C3=O [TEUVINCENONE A]	> 50
CC1(C)CCC[C@@]2(C)C1=C(O)C(=O)c1c(O)c3c(c(O)c12)O[C@@H](CO)C3 [VILLOSIN C]	15.5

System: not listed separately
Assay: Cytotoxicity against mouse RAW264.7 cells assessed as cell survival at 25 uM
Assay type: cell-based
Conditions: read-out: Survival

SMILES	viability at 25 µM [%]
CC1=C(C)C2=CC(=O)c3c(O)c4c(c(O)c3[C@@]2(C)CC1)O[C@@H](C)C4	< 15
CC1=C(C=O)CC[C@@]2(C)C1=CC(=O)c1c(O)c3c(c(O)c12)O[C@@H](C)C3	< 15
CC1(C)CCC[C@@]2(C)C1=CC(=O)c1c(O)c3c(c(O)c12)O[C@@H](CO)C3	< 15
CC1=C(C)[C@H](O)C[C@@]2(C)C1=CC(=O)c1c2c(O)c2oc(C)cc2c1O	< 15
CC1=C(C)C2=CC(=O)c3c(c(O)c4oc(C)cc4c3O)[C@@]2(C)CC1	< 15
CC1=C(CO)C(=O)C[C@@]2(C)C1=CC(=O)c1c(O)c3c(c(O)c12)O[C@@H](C)C3	< 15
CC1=C(C)[C@H](O)C[C@@]2(C)C1=CC(=O)c1c(O)c3c(c(O)c12)O[C@@H](C)C3	< 15
CC1=C(CO)CC[C@@]2(C)C1=CC(=O)c1c(O)c3c(c(O)c12)O[C@@H](C)C3	< 15
CC1=C(C)C2=CC(=O)C3=C(C(=O)c4oc(C)cc4C3=O)[C@@]2(C)CC1	< 15
C[C@H]1Cc2c(O)c3c(c(O)c2O1)[C@@]1(C)CC[C@H](O)C(C)(C)[C@@H]1CC3=O	< 15
